Compound activity from PubChem.
SR-BI DiI-HDL act – SR-BI HDL lipid transfer activation; activation, % at 12.5 µM; actives 0.096% (n = 320,000); CHO ldlA[mSR-BI] cells, DiI-HDL uptake fluorescence, 3 h; 100 = double the neutral-control signal;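 active = mean replicate activation of at least 60% and every replicate at or above 60%; inconclusive = mean or all-replicate condition met, but not both; inactive = mean below 60% and not all replicates reaching 60%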
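Test system: SR-BI-overexpressing, LDLR-lacking CHO cells; Medium: Ham's F12 with 0.5% BSA, HEPES 25 mM, pH 7.4; Schedule: 3 h, 37 °C; Technique: bottom-read fluorescence, 550/595 nm.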
FXN GAA850 act – increases GAA850 frataxin promoter reporter activity | HEK293 lucGAA850 FXN promoter luciferase reporter, 24 h; percent of 10 µM SAHA response | actives 0.56% (n = 360,000) | activation, % at 6 µM | AID 540364;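 active = activation above the average of all compounds screened plus 3 SD, cutoff fixed separately per campaign, cut at about 7.5% in these data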
SR-BI HDL uptake – mouse SR-BI HDL lipid transfer inhibition | inhibition, % at 12.5 µM | actives 0.96% (n = 320,000) | AID 488896 | ldlA[mSR-BI] CHO cells, DiI-HDL uptake fluorescence, 3 h;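 active = mean replicate inhibition of at least 70% and a set share of replicates each scoring 70 or more; inconclusive = meets just one of the two criteria; inactive = fails both criteria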
Target sequence (Q61009 whole entry, looked up): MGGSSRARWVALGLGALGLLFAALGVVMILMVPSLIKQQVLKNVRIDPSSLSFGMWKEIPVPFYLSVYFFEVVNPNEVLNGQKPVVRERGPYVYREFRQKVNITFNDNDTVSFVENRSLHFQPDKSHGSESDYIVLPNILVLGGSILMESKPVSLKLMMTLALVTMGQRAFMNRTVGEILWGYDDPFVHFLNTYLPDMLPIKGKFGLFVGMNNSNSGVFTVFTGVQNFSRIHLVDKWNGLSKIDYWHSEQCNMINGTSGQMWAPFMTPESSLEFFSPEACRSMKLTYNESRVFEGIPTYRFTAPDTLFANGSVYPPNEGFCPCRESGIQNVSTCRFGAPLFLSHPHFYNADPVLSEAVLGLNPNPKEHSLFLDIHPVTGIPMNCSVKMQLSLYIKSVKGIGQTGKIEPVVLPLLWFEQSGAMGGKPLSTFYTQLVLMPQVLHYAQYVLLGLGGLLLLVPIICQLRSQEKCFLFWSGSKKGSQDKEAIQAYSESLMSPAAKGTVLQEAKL
HIF act – HIF pathway transcriptional activation. U2OS HRE-luciferase reporter, luminescence; normalized: DMSO 0%, desferrioxamine 100%. activation, % at 7.5 µM (by protocol). actives 0.32% (n = 300,000);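 active = mean activation of at least 10% of the iron chelator positive control signal, with at least half of replicates also reaching 10%; inconclusive = mean and replicate majority disagree about reaching 10%; inactive = mean and most replicates under 10%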
ABCB6 inh MLPCN – blocks the human ABCB6 transporter | Q9NP58 | K562-ABCB6 porphyrin accumulation, flow cytometry, 1 h; active compounds read low | fluorescence ratio to DMSO, % at 10 µM | actives 0.19% (n = 360,000) | AID 602162;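 active = fluorescence ratio to DMSO below 75%, the collection mean minus 3 SD; inconclusive = too few cells collected in the well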;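 also: signal is porphyrin accumulated inside mitochondria; lower ratio means ABCB6 inhibition with less porphyrin fluorescence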
AHR activator – activates the human aryl hydrocarbon receptor; actives 2.5% (n = 320,000); AID 2796; AHR-responsive luciferase reporter cells, luminescence; activation, % at 5 µM; P35869; in the data active = activation above about 47%
Each line names hits and unclear results; the compound was inactive in the other large screens. A selection: hits, their analogues and other compounds. The true share with any hit is near 3.9%.

Cc1ccc(Cl)cc1Nc1nc(-c2sc(NC(=O)C(C)(C)C)nc2C)cs1	none
CCOC(=O)C1=NN(C(=O)c2ccccc2)C(O)(c2ccc(C)cc2)C1 (configuration not stated)	none
COc1ccc(CN=C2NC(=O)CC(C(=O)Nc3ccc([N+](=O)[O-])cc3C)S2)cc1 (configuration not stated)	none (no result: HIF act, AHR activator)
COCCNc1nc(SCC(=O)N2CCN(c3ccccc3OC)CC2)nc2ccccc12	SR-BI HDL uptake 72
COc1ccc(NC(=O)c2ccccc2OCc2ccc(F)cc2)c(OC)c1	SR-BI HDL uptake 94.2
CC(=O)Nc1ccc2c(c1)Cc1ccc(Cl)cc1-2	SR-BI HDL uptake 74.4 (no result: HIF act, AHR activator)
CC(=O)N/N=c1\sc2ccccc2n1C	none
COc1ccccc1C(=O)NC(C)c1ccc(-n2ccnc2)cc1 (configuration not stated)	AHR activator 60
c1ccc(-c2cc3c(ccc4nonc43)nn2)cc1	AHR activator 47.7
CCCc1cc(=O)n2[nH]c(-c3ccccc3)cc2n1	AHR activator 71.9
CC1=C(C(=O)Nc2ccccn2)C(c2ccc(Cl)cc2)NC(=S)N1 (configuration not stated)	none
O=C(CC1SCCNC1=O)Nc1ccc(F)c(Cl)c1 (configuration not stated)	none (no result: SR-BI DiI-HDL act, SR-BI HDL uptake)
CCC(c1nnnn1CS(=O)(=O)c1ccc(C)cc1)N1CCC(C(N)=O)CC1 (configuration not stated)	none (no result: SR-BI DiI-HDL act, SR-BI HDL uptake)
Cc1cc(C)nc(Nc2ccccc2Br)n1	none
CC1(C)CC2(CC(c3ccccc3)c3ccc(O)cc3O2)NC(=S)N1 (configuration not stated)	SR-BI HDL uptake 72
CCOc1ccc(S(=O)(=O)NNC(=S)Nc2ccc(Br)cc2)cc1	none
C/C=C/c1ccc(OCC(=O)OCC2=C(C(=O)OCC)C(C)NC(=O)N2)c(OC)c1 (configuration not stated)	none
CCOc1cc(/C=C2/NC(=S)NC2=O)ccc1OCc1ccc([N+](=O)[O-])cc1	SR-BI HDL uptake 72.8
Oc1ccc(C[C@H]2CNC(=S)N2CC2CCCN2C[C@H](Cc2ccc(O)cc2)N2C[C@H](Cc3ccc(O)cc3)N(CC3CCCCCC3)C2=S)cc1 (some centres not stated)	SR-BI DiI-HDL act 185.8 (no result: HIF act, AHR activator)
CC1=C(C(=O)N2CCCC(N3CCN(c4ccccc4C)CC3)C2)OCCO1 (configuration not stated)	none
O=c1cc(-c2ccncc2)oc2c1ccc1ccccc12	none
O=C(Nc1ccc(F)cc1)c1cccnn1	AHR activator 50.8
CC(NC(=O)Cn1nc(-c2ccccc2)c2ccccc2c1=O)c1ccccc1 (configuration not stated)	none
COc1ccc(NC(=O)CSCC(=O)N(C)CC(=O)Nc2cccc3ccccc23)cc1	none
CN(C(=O)c1ccccc1NC(=O)C(F)(F)F)c1ccccc1	ABCB6 inh MLPCN 60
COc1ccc(NC(=O)c2sc3nc(-c4cccnc4)ccc3c2N)cc1OC	SR-BI HDL uptake 73.6
CC(=O)Nc1ccc(S(=O)(=O)NC2=C(N3CCN(Cc4ccccc4)CC3)C(=O)c3ccccc3C2=O)cc1	none
CC(C)C(=O)NC(c1ccco1)c1ccc2cccnc2c1O (configuration not stated)	HIF act 22
O=C(CN1C(=O)S/C(=C\C=C\c2ccccc2)C1=O)Nc1ccc(O)cc1	none
COc1ccc(-c2cc(C(=O)Nc3nc4c(C)cccc4s3)c3ccccc3n2)cc1OC	none
Clc1nc2ccccc2cc1-c1nnn(-c2ccccc2Br)n1	none
COc1ccc(Cl)cc1NC(=O)CC1CCCC1	none (no result: SR-BI DiI-HDL act, SR-BI HDL uptake)
Cc1ccc(N2CC(=O)Nc3c(sc4nc(C)cc(C)c34)C2=O)cc1	HIF act 26.2
Cn1c(/C(C#N)=C(\O)c2ccc(Cl)s2)nc2ccccc21	AHR activator 64.9
COc1cc2cc(C(=O)N(C)Cc3ccccc3)[nH]c2cc1OC	none (no result: AHR activator)
O=C(Nc1cccnc1)/C(N=Nc1cccnc1)=C(\O)c1ccccc1	AHR activator 60.9
Cc1cccc(C(=O)N[C@H](C(=O)Nc2nnc(C3CC3)s2)C(C)C)c1	none
O=C(NCc1cccc2[nH]ccc12)C1CCC(=O)N(CCc2ccccc2)C1 (configuration not stated)	SR-BI DiI-HDL act 120
Cc1onc(-c2ccccc2Cl)c1C(=O)OCC(=O)Nc1ccc2c(c1)OCO2	AHR activator 55.8
COc1ccccc1Nc1nc(C)cc(C)c1C(N)=O	none
COCCn1c(=N)c(C(=O)NCCc2ccccc2)cc2c(=O)n3cccc(C)c3nc21	none
COc1ccc2nc(/N=C/c3c(C)[nH]n(-c4ccc(C)cc4)c3=O)sc2c1	AHR activator 51.5
COc1ccc(N=NC2C(=O)N(c3ccccc3)N=C2C)cc1 (configuration not stated)	AHR activator 51
Cc1cc(NC(=O)c2cnn3c(C(F)(F)F)cc(-c4ccc(Br)cc4)nc23)no1	SR-BI HDL uptake 77
COc1ccc(Br)cc1/C=C/C(=O)c1ccc(NC(C)=O)cc1	SR-BI HDL uptake 76 (no result: HIF act)
Cc1ccc2c(c1)c1ccc3c(c1n2C)C(=O)C=CC3=O	SR-BI HDL uptake 71.2 (no result: HIF act, AHR activator)
CCc1nc2ccc(C(=O)Nc3cc(-c4ccccc4)ccc3OC)cn2c1N(C)Cc1ccc(OC)cc1	none (no result: SR-BI DiI-HDL act, SR-BI HDL uptake, HIF act, AHR activator)
Cn1c(/C(C#N)=C(\O)c2ccc([N+](=O)[O-])s2)nc2ccccc21	none
Oc1c(C(Nc2nc3ccccc3s2)c2ccco2)ccc2cccnc12 (configuration not stated)	HIF act 31
Cc1ccc(C2=N/C(=C/N3CCOCC3)C(=O)O2)cc1	AHR activator 57
CCOC(=O)c1sc(N/N=C/c2cc(Br)c(O)c(OC)c2)nc1C	AHR activator 67
COc1ccc(OC)c(C(=O)CSc2nnc(-c3cccs3)n2C)c1	none
O=C(NN=Cc1ccc(O)cc1O)c1ccccc1NS(=O)(=O)c1cccs1	SR-BI HDL uptake 97 (no result: HIF act)
Cn1cccc1-c1nc2ccc(NC(=O)c3ccccc3)cc2[nH]1	none
COc1cc2c(cc1NC(=S)Nc1cccc(C)c1)oc1ccccc12	AHR activator 84
COc1cccc2cc(-c3nc4ccccc4[nH]3)c(=O)oc12	AHR activator 71.6
Cc1ccccc1COC(=O)CCCC1=NS(=O)(=O)c2ccccc2N1	none
COc1cc(C(=O)Nc2cccc(-n3cnnn3)c2)cc(OC)c1OC	SR-BI HDL uptake 77
CC(C)c1cc(-c2cc(-c3ccccc3)on2)nc(NC2CCCC2)n1	SR-BI HDL uptake 75.3
Cc1ccc([N+](=O)[O-])cc1NC(=O)c1ccccc1	none
O=C1NC2=C(CCc3ccccc32)C(c2ccc(Br)cc2)N1 (configuration not stated)	AHR activator 61 (no result: HIF act)
Oc1ccc(C[C@H]2CN([C@@H](Cc3ccccc3)CN3CCC[C@@H]3CN3C(=S)NC[C@@H]3Cc3ccccc3)C(=S)N2CC2CCCCC2)cc1	none (no result: SR-BI DiI-HDL act, FXN GAA850 act, SR-BI HDL uptake, HIF act, AHR activator)
CCOC(=O)c1ccc2c(c1)n(CC)c(/C=C/N(C)c1ccccc1)[n+]2CC	none
COc1ccc2c(C)cc(=O)[nH]c2c1	none
